In brackets after ≈: the same amount, converted by molar mass.
Tests used:
Assay type in all cases: functional
Saccharomyces cerevisiae = assay: Antifungal activity against Saccharomyces cerevisiae
Method in brief: (§1)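 Yeasts were tested in YPD broth, with amphotericin B as the reference antifungal.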

Bacillus subtilis = assay: Antibacterial activity against Bacillus subtilis
Method in brief: (§2)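 Broth-based antibacterial test run in LB broth, with puramycin as the reference agent.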

Candida albicans = assay: Antifungal activity against Candida albicans ATCC 90028; method in brief: as §1
Escherichia coli = assay: Antibacterial activity against Escherichia coli ESS K12; method in brief: as §2
[1] = Antibacterial activity against Staphylococcus albus; method in brief: as §2

Compound | MIC (Saccharomyces cerevisiae) [µg/mL] | MIC (Bacillus subtilis) [µg/mL] | MIC (Candida albicans) [µg/mL] | MIC (Escherichia coli) [µg/mL] | MIC [1] [µg/mL]
[C-]#[N+][C@@H]1[C@@H]2c3c(C(C)(C)C=C)[nH]c4cccc(c34)C(C)(C)[C@H]2CC[C@]1(C)C=C | 5 (≈ 13.4 µM) | 1.25 (≈ 3.36 µM) | 6.25 (≈ 16.8 µM) | 10 (≈ 26.8 µM) | 0.625 (≈ 1.68 µM)
C=C[C@@]1(C)CC[C@@H]2C(C)(C)c3cccc4[nH]c5c(c34)[C@@]2(O)[C@]1(C#N)[C@H]1O[C@H]1C5(C)C [AMBIGUINE I ISONITRILE] | 0.312 (≈ 0.775 µM) | 0.312 (≈ 0.775 µM) | 0.39 (≈ 0.969 µM) | 2.5 (≈ 6.21 µM) | 0.078 (≈ 0.194 µM)
C[C@@H]1[C@H](O)[C@@H](C)/C=C/C=C/C=C/C=C/C=C/C=C/C=C/[C@H](O[C@@H]2O[C@H](C)[C@@H](O)[C@H](N)[C@@H]2O)C[C@@H]2O[C@](O)(C[C@@H](O)C[C@@H](O)[C@H](O)CC[C@@H](O)C[C@@H](O)CC(=O)O[C@H]1C)C[C@H](O)[C@H]2C(=O)O [AMPHOTERICIN B] |  |  | 1.56 (≈ 1.69 µM) |  | 
COc1ccc(C[C@H](N)C(=O)N[C@H]2[C@@H](O)[C@H](n3cnc4c(N(C)C)ncnc43)O[C@@H]2CO)cc1 [PUROMYCIN] | 0.312 (≈ 0.662 µM) |  |  |  | 
CN[C@@H]1[C@H](O[C@H]2[C@H](O[C@H]3[C@H](O)[C@@H](O)[C@H](N=C(N)N)[C@@H](O)[C@@H]3N=C(N)N)O[C@@H](C)[C@]2(O)C=O)O[C@@H](CO)[C@H](O)[C@H]1O [STREPTOMYCIN] |  | 2.5 (≈ 4.3 µM) |  | 0.312 (≈ 0.536 µM) | 0.156 (≈ 0.268 µM)

Source: ChEMBL document CHEMBL1141423, “Antimicrobial ambiguines from the cyanobacterium Fischerella sp. collected in Israel” (2007)
